In ChEMBL document CHEMBL4373710, “DNA Structural Alteration Leading to Antibacterial Properties of 6-Nitroquinoxaline Derivatives” (J Med Chem, 2019) one finds Activity, MIC and inhibition data, which are given here for 1 compound.

Converted amounts (≈) assume the structure as drawn. The source made the active and inactive calls.

Data set [1] has as its system DNA. The data set is described as follows: Binding affinity to Staphylococcus aureus DNA assessed as formation of DNA superstructure at 1:1 to 3:1 compound to DNA ratio by atomic force microscopic analysis. Format: nucleic-acid assay. The essentials:
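Isolated S. aureus genomic DNA (2.8 Mbp) treated with compound at increasing [compound]:[DNA bp] ratios, up to 3:1. Imaged by atomic force microscopy against untreated DNA.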

In data set [2] the test system is DNA. In words: Induction of DNA condensation in Staphylococcus aureus assessed as nucleoid shrinkage at 10 uM after 1 hr by DAPI staining-based confocal laser scanning fluorescence microscopic analysis. The class given is nucleic-acid assay. In short, it runs like this: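 S. aureus grown 6 h at 37 °C, washed into PBS and exposed to 10 µM compound or 0.5% DMSO for 1 h at 37 °C with shaking. Fixed in paraformaldehyde for 30 min at 4 °C, then DAPI-stained for 5 min. Nucleoid and cell areas measured from phase contrast/DAPI images; N/C ratio from 35 cells over three independent experiments, mean ± SD.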

Data set [3] deals with Staphylococcus aureus. The data set is described as follows: Induction of morphological changes in Staphylococcus aureus assessed as changed population at 5 uM measured after 2 hrs by flow cytometric analysis (reference value: 5.71%). The class given is functional.
A further data set has as its system Escherichia coli. In words: Antibacterial activity against Escherichia coli MTCC1916 by broth microdilution assay. The class given is functional. The essentials: (§1)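 Broth microdilution per CLSI; 5×10^5 cfu/mL bacteria in LB broth; compounds from DMSO stocks, final DMSO under 0.6%, with DMSO control. Plates incubated at the strain's recommended growth temperature and time; growth read as OD600.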
(Broth dilution looks for growth in wells or tubes with falling amounts of substance.)

The test system of data set [4] is Staphylococcus aureus. The data set is described as follows: Inhibition of DNA synthesis in Staphylococcus aureus at 3.5 uM measured after 1 hr by BrdU incorporation assay. The class given is functional, organism-based. In short, it runs like this: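 Log-phase S. aureus (10^5–10^6 CFU/mL) exposed to 3.5 µM for 1 h at 37°C, then BrdU pulse for 30 min; fixed in paraformaldehyde, permeabilised (Triton X-100/lysostaphin), DNA denatured in 2N HCl, stained with FITC anti-BrdU antibody, confocal imaging.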

Data set [5] has as its system DNA. In words: Binding affinity to Escherichia coli pBR322 DNA assessed as height of DNA at 0.5:1 to 3:1 compound to DNA ratio by atomic force microscopic analysis. Format: nucleic-acid assay. In short, it runs like this:
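Supercoiled pBR322 plasmid treated with compound at [compound]:[DNA bp] ratios of 0.5:1, 1:1, 1.5:1, 2:1 and 3:1. Imaged by atomic force microscopy, with DNA height measured and compared against untreated plasmid.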

Data set [6] has as its system DNA. In words: Binding affinity to DNA isolated from HEK293 cells assessed as change in ellipticity at 262 nm at 15 to 180 uM by circular dichroism method. The class given is ADME, cell-free. The following applies: human. For orientation: CD spectra are sensitive to the conformation of chiral molecules.
The next data set deals with Pseudomonas aeruginosa. The data set is described as follows: Antibacterial activity against Pseudomonas aeruginosa MTCC1688 by broth microdilution assay. Format: functional. The essentials: as §1
The test system of data set [7] is Staphylococcus aureus. In words: Disruption of cell membrane in Staphylococcus aureus assessed as accumulation of propidium iodide negative cells at 3.5 uM by flow cytometric analysis (reference value: 98.2%). Format: functional.
The test system of data set [8] is DNA. The data set is described as follows: Inhibition of ethidium bromide binding to Staphylococcus aureus DNA at 37 degC by fluorescence assay. The class given is nucleic-acid assay. In short, it runs like this: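 S. aureus genomic DNA (10 µM) with EtBr (5 µM) in 10 mM NaP pH 7, 10 mM NaCl and 1% DMSO, at 25 and 37 °C. Titrated with compound from 2.5 to 100 µM. Excitation 480 nm, emission scanned 520–700 nm, corrected for inner filter. Stern–Volmer analysis, triplicates. Variants: pH 6–8, or NaCl raised to 50 and 200 mM.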

Data set [9] deals with Staphylococcus epidermidis. The data set is described as follows: Disruption of preformed biofilm in Staphylococcus epidermidis up to 4 times MIC measured after 12 hrs by crystal violet staining based light microscopic analysis. The class given is functional, organism-based. The essentials:
(§2)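 Planktonic cells washed off; 1% crystal violet 10 min, solubilised in 30% acetic acid, A550 read; wells also imaged at 20X by light microscopy.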

Data set [10] has as its system Staphylococcus aureus. In words: Disruption of preformed biofilm in Staphylococcus aureus at 4 times MIC measured after 12 hrs by crystal violet staining based light microscopic analysis. Format: functional. The essentials: as §2

Regarding `CN(C)CCCNc1nc2cc([N+](=O)[O-])ccc2nc1NCc1ccc(C(F)(F)F)cc1`, the result (with DNA [1]; in the data set on DNA [2]; in data set [9]) was Active. In addition, the Activity is 14.6% in the data set on Staphylococcus aureus [3]; 0.32 to 1.3 nm with DNA [5]; “Active” in the data set on DNA [6]; 91.6% in the data set on Staphylococcus aureus [7]; 100% with Staphylococcus aureus [10]. The minimal inhibitory concentration (MIC) in the data set with Escherichia coli is 3.36 µg/mL (≈ 7.49 µM); in the data set on Pseudomonas aeruginosa, 6.73 µg/mL (≈ 15 µM). In addition, the inhibition result in the data set on Staphylococcus aureus [4] and with DNA [8] was “Active” each time.

Broadly, the MIC is the smallest concentration in the dilution series that meets the test's criterion for growth inhibition. A higher MIC goes with weaker potency.
